Laboratory results from ChEMBL document CHEMBL1122677, “Ring-substituted 1,2-dialkylated 1,2-bis(hydroxyphenyl)ethanes. 3. Synthesis, estrogen receptor binding affinity, and evaluation of antiestrogenic and mammary tumor inhibiting activity of 2,2'-disubstituted butestrols and 6,6'-disubstituted metabutestrols” (1984).

Columns and labels:
[1] = target: Estrogen receptor (Bos taurus) (UniProt Q9XSB5+P49884); experiment: Displacement of [3H]-estradiol from calf uterine estrogen receptor; assay type: protein assay
Method in brief: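 Calf uterine cytosol incubated with [³H]estradiol and competitor at six concentrations, 4 °C for 16 h. Dextran-coated charcoal stopped incubation; supernatant radioactivity counted after centrifugation. Percent bound plotted vs log concentration; the molar concentrations of estradiol and test compound halving radioligand binding were read off and expressed as relative binding affinity.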

[2] = target: T1, Estrogen receptor (Mus musculus) (UniProt O08537+P19785); experiment: Uterotrophic effect in mice at 0.1 ug; assay type: functional, tissue-based; conditions: Uterus
T1 sequence (O08537 whole entry, looked up): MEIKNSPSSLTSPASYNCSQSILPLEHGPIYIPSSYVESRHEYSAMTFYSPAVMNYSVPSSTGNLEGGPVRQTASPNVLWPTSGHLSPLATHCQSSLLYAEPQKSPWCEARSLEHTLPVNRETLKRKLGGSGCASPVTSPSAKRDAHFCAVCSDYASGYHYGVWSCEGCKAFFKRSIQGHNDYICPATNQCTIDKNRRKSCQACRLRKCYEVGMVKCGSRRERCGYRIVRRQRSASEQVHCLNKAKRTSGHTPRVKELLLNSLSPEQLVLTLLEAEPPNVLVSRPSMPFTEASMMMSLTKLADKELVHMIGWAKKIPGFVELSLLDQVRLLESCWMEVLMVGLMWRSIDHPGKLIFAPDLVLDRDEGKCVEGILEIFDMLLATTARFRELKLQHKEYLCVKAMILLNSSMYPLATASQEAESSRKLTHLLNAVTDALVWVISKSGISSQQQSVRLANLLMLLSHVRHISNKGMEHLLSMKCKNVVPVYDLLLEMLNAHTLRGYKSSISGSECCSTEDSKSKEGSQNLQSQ
T1 sequence (P19785 whole entry, looked up): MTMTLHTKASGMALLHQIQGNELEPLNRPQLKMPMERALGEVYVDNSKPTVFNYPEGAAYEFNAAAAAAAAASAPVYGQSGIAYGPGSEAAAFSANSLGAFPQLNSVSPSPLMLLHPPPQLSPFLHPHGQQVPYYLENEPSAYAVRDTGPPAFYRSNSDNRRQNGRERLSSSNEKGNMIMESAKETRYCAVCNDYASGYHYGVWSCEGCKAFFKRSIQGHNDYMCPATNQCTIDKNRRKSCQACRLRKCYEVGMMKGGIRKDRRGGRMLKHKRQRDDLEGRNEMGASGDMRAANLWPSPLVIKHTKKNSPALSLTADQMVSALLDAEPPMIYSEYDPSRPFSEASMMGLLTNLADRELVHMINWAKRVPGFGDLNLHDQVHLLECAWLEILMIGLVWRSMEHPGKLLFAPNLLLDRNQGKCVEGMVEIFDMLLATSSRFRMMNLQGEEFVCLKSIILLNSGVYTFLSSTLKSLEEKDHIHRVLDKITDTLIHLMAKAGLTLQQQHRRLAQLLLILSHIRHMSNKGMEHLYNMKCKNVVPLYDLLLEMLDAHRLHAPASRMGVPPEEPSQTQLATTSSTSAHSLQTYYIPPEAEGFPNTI
Method in brief: (§1)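 Immature female NMRI mice, 20 days old (14.5 ± 1.2 g), in groups of 10, injected sc daily for 3 days with test compound in 0.1 mL olive oil. Uteri were removed 24 h after the last injection, Bouin-fixed, washed, dried and weighed. Groups were compared by Wilcoxon–Mann–Whitney U test.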

[3] = target: T1, Estrogen receptor (Mus musculus); experiment: (§2) Uterotrophic effect in mice at 0 ug; assay type: functional, tissue-based; set-up: unit not given here; conditions: Uterus; method in brief: as §1
[4] = target: T1, Estrogen receptor (Mus musculus); experiment: (§3) Uterotrophic effect in mice at 1 ug; assay type: functional, tissue-based; conditions: Uterus; method in brief: as §1
[5] = target: T1, Estrogen receptor (Mus musculus); experiment: (§4) Uterotrophic effect in mice at 10 ug; assay type: functional, tissue-based; conditions: Uterus; method in brief: as §1
[6] = target: T1, Estrogen receptor (Mus musculus); experiment: Antiuterotrophic effect in mice at 50 ug; assay type: functional; set-up: unit not given here
Method in brief: (§5)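 Antiestrogenic read-out: inhibition of estrone-stimulated uterine growth in immature female NMRI mice, 20 days old, in groups of 10. Test compound in 0.1 mL olive oil was given sc daily for 3 days. Uteri were taken 24 h after the last dose, fixed in Bouin's solution, washed, dried and weighed.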

[7] = target: T1, Estrogen receptor (Mus musculus); experiment: Antiuterotrophic effect in mice at 500 ug; assay type: functional; set-up: unit not given here; method in brief: as §5
[8] = target: T1, Estrogen receptor (Mus musculus); experiment: Antiuterotrophic effect in mice at 5 ug; assay type: functional; set-up: unit not given here; method in brief: as §5
[9] = target: T1, Estrogen receptor (Mus musculus); experiment: as §2; assay type: functional, tissue-based; conditions: Uterus; method in brief: as §1
[10] = target: T1, Estrogen receptor (Mus musculus); experiment: Percent inhibition of uterotrophic effect in mice at 5 ug; assay type: functional; method in brief: as §5
[11] = target: T1, Estrogen receptor (Mus musculus); experiment: Percent inhibition of uterotrophic effect in mice at 500 ug; assay type: functional; method in brief: as §5
[12] = target: T1, Estrogen receptor (Mus musculus); experiment: Uterotrophic effect in mice at 100 ug; assay type: functional, tissue-based; conditions: Uterus; method in brief: as §1
[13] = target: T1, Estrogen receptor (Mus musculus); experiment: Percent inhibition of uterotrophic effect in mice at 50 ug; assay type: functional; method in brief: as §5
[14] = target: T1, Estrogen receptor (Mus musculus); experiment: Antiuterotrophic effect in mice at 0 ug; assay type: functional; method in brief: as §5
[15] = target: T1, Estrogen receptor (Mus musculus); experiment: as §3; assay type: functional, tissue-based; set-up: unit not given here; conditions: Uterus; method in brief: as §1
[16] = target: T1, Estrogen receptor (Mus musculus); experiment: as §4; assay type: functional, tissue-based; set-up: unit not given here; conditions: Uterus; method in brief: as §1
[17] = target: T1, Estrogen receptor (Mus musculus); experiment: Uterotrophic effect in mice at 1 ug (alpha =0.01); assay type: functional, tissue-based; conditions: Uterus; method in brief: as §1
[18] = target: T1, Estrogen receptor (Mus musculus); experiment: Uterotrophic effect in mice at 100 ug (alpha =0.01); assay type: functional, tissue-based; conditions: Uterus; method in brief: as §1
[19] = target: T1, Estrogen receptor (Mus musculus); experiment: Uterotrophic effect in mice at 1000 ug; assay type: functional, tissue-based; conditions: Uterus; method in brief: as §1
[20] = target: T1, Estrogen receptor (Mus musculus); experiment: Uterotrophic effect in mice at 10 ug (alpha =0.01); assay type: functional, tissue-based; conditions: Uterus; method in brief: as §1
Rattus norvegicus [21] = organism: Rattus norvegicus; experiment: Percent partial remission in DMBA-induced hormone dependent mammary carcinoma in rats at 5 mg dose; assay type: functional
Method in brief: (§6)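 DMBA-induced, hormone-dependent mammary adenocarcinoma in SD rats. Dose is per kg body weight and day, given once daily Monday–Thursday and doubled on Friday. Initial tumors were counted at the start and new tumors during the test. Tumors were scored as complete remission (not palpable), partial remission (≥50% size reduction), no change or progression. Tumor area and body weight change were recorded.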

Rattus norvegicus [22] = organism: Rattus norvegicus; experiment: Percent unchanged tumors in DMBA-induced hormone dependent mammary carcinoma in rats at 5 mg dose; assay type: functional; method in brief: as §6
Rattus norvegicus [23] = organism: Rattus norvegicus; experiment: Percent change in total tumor area of DMBA-induced hormone dependent mammary carcinoma in rats at 5 mg dose (alpha <0.05)
Rattus norvegicus [24] = organism: Rattus norvegicus; experiment: Percent partial remission in DMBA-induced hormone dependent mammary carcinoma in rats at 2 mg dose; assay type: functional; method in brief: as §6
Rattus norvegicus [25] = organism: Rattus norvegicus; experiment: Initial tumor number of DMBA-induced hormone dependent mammary carcinoma in rats prior to 2 mg dose; assay type: functional; method in brief: as §6
Rattus norvegicus [26] = organism: Rattus norvegicus; experiment: Initial tumor number of DMBA-induced hormone dependent mammary carcinoma in rats prior to 5 mg dose; assay type: functional; method in brief: as §6
Rattus norvegicus [27] = organism: Rattus norvegicus; experiment: Percent change in body weight in rats at 2 mg; assay type: functional; method in brief: as §6
[28] = target: T1, Estrogen receptor (Mus musculus); experiment: Uterotrophic effect in mice at 10 ug (alpha=0.01); assay type: functional, tissue-based; conditions: Uterus; method in brief: as §1
Rattus norvegicus [29] = organism: Rattus norvegicus; experiment: Percent change in body weight in rats at 5 mg; assay type: functional; method in brief: as §6
Rattus norvegicus [30] = organism: Rattus norvegicus; experiment: Percent progressive tumors in DMBA-induced hormone dependent mammary carcinoma in rats at 5 mg dose; assay type: functional; method in brief: as §6
Rattus norvegicus [31] = organism: Rattus norvegicus; experiment: Percent complete remission in DMBA-induced hormone dependent mammary carcinoma in rats at 5 mg dose; assay type: functional; method in brief: as §6
Rattus norvegicus [32] = organism: Rattus norvegicus; experiment: Percent progressive tumors in DMBA-induced hormone dependent mammary carcinoma in rats at 2 mg dose; assay type: functional; method in brief: as §6
Rattus norvegicus [33] = organism: Rattus norvegicus; experiment: Final tumor number of DMBA-induced hormone dependent mammary carcinoma in rats after 5 mg dose; assay type: functional; method in brief: as §6
[34] = target: T1, Estrogen receptor (Mus musculus); experiment: Uterotrophic effect in mice at 1 ug (alpha=0.01); assay type: functional, tissue-based; conditions: Uterus; method in brief: as §1
Rattus norvegicus [35] = organism: Rattus norvegicus; experiment: Percent complete remission in DMBA-induced hormone dependent mammary carcinoma in rats at 2 mg dose; assay type: functional; method in brief: as §6
Rattus norvegicus [36] = organism: Rattus norvegicus; experiment: Final tumor number of DMBA-induced hormone dependent mammary carcinoma in rats after 2 mg dose; assay type: functional; method in brief: as §6
Rattus norvegicus [37] = organism: Rattus norvegicus; experiment: Percent change in total tumor area of DMBA-induced hormone dependent mammary carcinoma in rats at 2 mg dose (alpha <0.05); assay type: functional; method in brief: as §6
Rattus norvegicus [38] = organism: Rattus norvegicus; experiment: Percent unchanged tumors in DMBA-induced hormone dependent mammary carcinoma in rats at 2 mg dose; assay type: functional; method in brief: as §6
[39] = target: T1, Estrogen receptor (Mus musculus); experiment: Anti-estrogenic activity in mice at 0 ug; assay type: functional; method in brief: as §5
[40] = target: T1, Estrogen receptor (Mus musculus); experiment: Anti-estrogenic activity in mice at 500 ug; assay type: functional; method in brief: as §5
[41] = target: T1, Estrogen receptor (Mus musculus); experiment: Anti-estrogenic activity in mice at 50 ug; assay type: functional; method in brief: as §5

## CC(c1cc(O)ccc1O)C(C)c1cc(O)ccc1O (centres undefined)
[1]
  relative binding affinity (RBA): 0.01

## Cc1cc(O)ccc1C(C)C(C)c1ccc(O)cc1C (centres undefined)
[2]
  Effect: 29.2
[3]
  Effect: 11.8
[4]
  Effect: 36.5
[1]
  relative binding affinity (RBA): 29
[5]
  Effect: 39.4

## CC(c1cc(O)ccc1Cl)C(C)c1cc(O)ccc1Cl (centres undefined)
[6]
  Effect: 39.3
[4]
  Effect: 13
[1]
  relative binding affinity (RBA): 1.7
[7]
  Effect: 37.2
[5]
  Effect: 26.5
[8]
  Effect: 40.1
[9]
  Effect: 11.1
[10]
  inhibition: 21%
[11]
  inhibition: 30%
[12]
  Effect: 41.8
[13]
  inhibition: 24%
[14]
  Effect: 14.4

## CC(c1ccc(O)cc1F)C(C)c1ccc(O)cc1F (centres undefined)
[3]
  Effect: 11.8
[15]
  Effect: 50.2
[1]
  relative binding affinity (RBA): 15
[16]
  Effect: 51.4

## CC(c1cccc(O)c1)C(C)c1cccc(O)c1 (centres undefined)
[17]
  Effect: 11.7
[3]
  Effect: 11.9
[6]
  Effect: 39
[18]
  Effect: 12.6
[1]
  relative binding affinity (RBA): 1
[19]
  Effect: 13.1
[7]
  Effect: 36.5
[20]
  Effect: 12.4
[8]
  Effect: 43
[10]
  inhibition: 13%
[13]
  inhibition: 25%
[14]
  Effect: 14.4

## CC(c1ccc(O)cc1Br)C(C)c1ccc(O)cc1Br (centres undefined)
[1]
  relative binding affinity (RBA): 3.4

## Cc1ccc(O)cc1C(C)C(C)c1cc(O)ccc1C (centres undefined)
Rattus norvegicus [21]
  Tumors: 4%
Rattus norvegicus [22]
  Tumors: 25%
Rattus norvegicus [23]
  Tumor area: 283
Rattus norvegicus [24]
  Tumors: 4%
Rattus norvegicus [25]
  No. of tumors: 23
Rattus norvegicus [26]
  No. of tumors: 25
[6]
  Effect: 40.6
Rattus norvegicus [27]
  Body weight: 1.5
[28]
  Effect: 14.2
Rattus norvegicus [29]
  Body weight: 1.1
Rattus norvegicus [30]
  Tumors: 56%
[1]
  relative binding affinity (RBA): 5.2
[19]
  Effect: 17.4
[7]
  Effect: 35.6
Rattus norvegicus [31]
  Tumors: 15%
Rattus norvegicus [32]
  Tumors: 56%
Rattus norvegicus [33]
  No. of tumors: 23
[34]
  Effect: 13.7
Rattus norvegicus [35]
  Tumors: 11%
[8]
  Effect: 45.4
[9]
  Effect: 11.1
Rattus norvegicus [36]
  No. of tumors: 25
[10]
  inhibition: 5%
[11]
  inhibition: 35%
[12]
  Effect: 12.5
[13]
  inhibition: 20%
Rattus norvegicus [37]
  Tumor area: 245
Rattus norvegicus [38]
  Tumors: 29%
[14]
  Effect: 14.4

## CCc1cc(O)ccc1C(C)C(C)c1ccc(O)cc1CC (centres undefined)
[3]
  Effect: 12.5
[15]
  Effect: 38.8
[1]
  relative binding affinity (RBA): 12
[12]
  Effect: 47
[16]
  Effect: 45.2

## CC(c1ccc(O)cc1Cl)C(C)c1ccc(O)cc1Cl (centres undefined)
[3]
  Effect: 11.8
[15]
  Effect: 41.6
[1]
  relative binding affinity (RBA): 4.5
[16]
  Effect: 40.7

## CC(c1ccc(O)cc1O)C(C)c1ccc(O)cc1O (centres undefined)
[3]
  Effect: 12.5
[6]
  Effect: 39.1
[15]
  Effect: 15.4
[1]
  relative binding affinity (RBA): 2.1
[19]
  Effect: 34.6
[7]
  Effect: 38.7
[8]
  Effect: 50.6
[11]
  inhibition: 26%
[12]
  Effect: 26.2
[13]
  inhibition: 25%
[16]
  Effect: 20.3
[14]
  Effect: 14.4

## CC(c1ccc(O)cc1)C(C)c1ccc(O)cc1 (centres undefined)
[2]
  Effect: 17.7
[39]
  Effect: 14.4
[40]
  Effect: 37.8
[4]
  Effect: 22.6
[1]
  relative binding affinity (RBA): 12
[19]
  Effect: 34.8
[5]
  Effect: 28
[8]
  Effect: 43.3
[9]
  Effect: 11.8
[10]
  inhibition: 12%
[11]
  inhibition: 28%
[12]
  Effect: 42.2
[13]
  inhibition: 26%
[41]
  Effect: 38.7
